Data set [1] deals with Leishmania donovani. Description: Antileishmanial activity against promastigote stage of Leishmania donovani MHOM/NP/02/BPK282/0c14 assessed as parasite growth inhibition up to 40 uM after 72 hrs by Alamar blue assay. Format: functional, organism-based. In a few lines:
(§1)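 Late log/stationary promastigotes were seeded at 10^6/mL in HOMEM with 20% FBS and exposed to compounds at 40–1.6 µM for 72 h at 26 °C, from 8 mM DMSO stocks. AlamarBlue was then added for 24 h at 26 °C, and absorbance was read at 550 and 630 nm. Runs were in duplicate. IC50/72h is the mean of two independent determinations.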

The subject of data set [2] is Leishmania donovani. The data set is described as follows: Antileishmanial activity against promastigote stage of Leishmania donovani MHOM/NP/02/BPK282/0c14 assessed as parasite growth inhibition after 72 hrs by Alamar blue assay. The data set is classed as functional, organism-based. As to conditions: MHOM/NP/02/BPK282/0c14, 72 h. In a few lines: as §1
A general note: The colour change of resazurin is a common sign of viable cells or microbes.

Data set [3] in a line: Cytotoxicity against African green monkey Vero cells after 72 hrs by Alamar blue assay. The data set is classed as cell-based. As to conditions: chlorocebus sabaeus. The essentials: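 Vero cells were seeded at 10^5/mL in MEM with 10% FBS and exposed to compounds up to 600 µM for 72 h at 37 °C, 5% CO2. AlamarBlue was added for 24 h at 37 °C, with absorbance read at 550 and 630 nm. Duplicates. CC50/72h determined.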

A short description of data set [4]: Selectivity index, ratio of CC50 for African green monkey Vero cells to IC50 for Leishmania donovani MHOM/NP/02/BPK282/0c14. Conditions: read-out: Ratio CC50/IC50. Format: toxicity. In a few lines: (§2)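 Selectivity index calculated as CC50/72h in Vero (16) or THP-1 (17) cells divided by IC50/72h against L. donovani promastigotes.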
Data set [5] in a line: Cytotoxicity against human THP1 cells after 72 hrs by Alamar blue assay. Format: cell-based. Conditions: THP-1 cells. The essentials: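 THP-1 cells were seeded at 10^5 cells/mL in RPMI-1640 with 10% FBS and adhered with 0.1 µM PMA, then exposed to compounds for 72 h at 37 °C, 5% CO2. AlamarBlue was added for 24 h at 37 °C, with absorbance read at 550 and 630 nm. Duplicates. CC50/72h determined.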

Data set [6] in a line: Selectivity index, ratio of CC50 for human THP1 cells to IC50 for Leishmania donovani MHOM/NP/02/BPK282/0c14. The data set is classed as toxicity. As to conditions: THP-1 cells, read-out: Ratio CC50/IC50. In a few lines: as §2
Another data set has as its system Leishmania tropica. The data set is described as follows: Antileishmanial activity against promastigote stage of Leishmania tropica MHOM/SU/74/K27 assessed as parasite growth inhibition after 72 hrs by Alamar blue assay. Conditions: MHOM/SU/74/K27, 72 h. Format: functional, organism-based. In a few lines: as §1
The test system of a further data set is Leishmania major. The data set is described as follows: Antileishmanial activity against promastigote stage of Leishmania major MHOM/SU/73/5-ASKH assessed as parasite growth inhibition after 72 hrs by Alamar blue assay. The data set is classed as functional, organism-based. In a few lines: as §1
The test system of another data set is Leishmania infantum. Description: Antileishmanial activity against promastigote stage of Leishmania infantum MHOM/TN/80/IPT1 assessed as parasite growth inhibition after 72 hrs by Alamar blue assay. Format: functional, organism-based. As to conditions: MHOM/TN/80/IPT1, 72 h. The essentials:
as §1

For data set [7], the system named is Leishmania donovani. The data set is described as follows: Antileishmanial activity against amastigote stage of Leishmania donovani MHOM/NP/02/BPK282/0c14 infected in human THP1 cells assessed as parasite growth inhibition after 72 hrs by Giemsa staining-based assay. Format: functional, organism-based. Conditions: MHOM/NP/02/BPK282/0c14, THP-1, 72 h. The essentials:
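THP-1 cells at 10^5 cells/mL differentiated with 0.1 µM PMA for 48 h at 37 °C, 5% CO2, then infected with stationary-phase promastigotes. After 24 h, compounds were added at 40–1.5 µM for 72 h. Wells were Giemsa-stained, and the infectivity index (% infected macrophages × mean amastigotes per macrophage) was counted on ≥100 cells in duplicate cultures. IC50/72h determined.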

Data set [8] can be described thus: Binding affinity to Leishmania spp. trypanothione reductase by surface plasmon resonance analysis. Set-up: species or system Leishmania sp. In a few lines:
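Recombinant L. infantum TR was amine-coupled to ~2000 RU on a carboxyl sensor chip. Analytes in HBS pH 7.4 + 1% DMSO were given as FastStep serial doubling injections from 1.56 to 100 µM, followed by dissociation after 100 s. A protein-free surface served as control. Sensorgrams are averages of three experiments. KD came from Scatchard plots and a global 1:1 binding fit.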
(SPR reads the build-up and loss of mass on a sensor chip optically.)

Data set [9] is described as follows: Safety index, ratio of test compound CC50 to amphotericin B CC50 for African green monkey Vero cells. The data set is classed as ADME, cell-based. As to conditions: chlorocebus sabaeus.
A short description of data set [10]: Safety index, ratio of test compound CC50 to amphotericin B CC50 for human THP1 cells. The data set is classed as ADME, cell-based. As to conditions: THP-1 cells.

SMILES strings stand for the structures. pIC50, pKd: −log10 of the molar value. Active and inactive are the calls of the source. The calls are words filed in the database; no cut-off is given here.

Consider `C#CCOc1ccc(C(=O)/C=C/c2ccc([N+](=O)[O-])cc2)c(OCC#C)c1`, for which the “growth inhibition (GI)” value with Leishmania donovani [1] is “inactive”.

For `COc1cc(OCC=C(C)C)ccc1C(=O)/C=C/c1ccco1`, the “growth inhibition (GI)” value with Leishmania donovani [1] was “inactive”.

In general, pIC50 refers to −log10 of the IC50, conventionally taken in molar units. The CC50 is the concentration giving 50% cytotoxicity. As for `COc1cc(OCC=C(C)C)ccc1C(=O)/C=C/c1cc(OC)c(OC)c(OC)c1`, the pIC50 with Leishmania donovani [2] is 4.96. In addition, the CC50 at 72 h in data set [3] is 40 µM; in data set [5], 25 µM. The selectivity ratio in data set [4] came out at 3.6; in [6], 2.3.

For the molecule `CC(C)=CCOc1ccc(C(=O)/C=C/c2ccccc2)c(OCC=C(C)C)c1`, the “growth inhibition (GI)” value in the data set on Leishmania donovani [1] is “inactive”.

Regarding `C#CCOc1ccc(C(=O)/C=C/c2cc(OC)c(OC)c(OC)c2)c(OCC#C)c1`, the “growth inhibition (GI)” value in the data set on Leishmania donovani [1] is “inactive”.

`CC(C)=CCOc1ccc(C(=O)/C=C/c2cccnc2)c(O)c1`: the pIC50 in the data set with Leishmania donovani [2] is 5.07. Moreover, the CC50 at 72 h was found to be 210 µM in data set [3] and 100 µM in data set [5]. Moreover, the selectivity ratio stood at 24.7 in [4] and 11.8 in data set [6].

Regarding `C#CCOc1ccc(C(=O)/C=C/c2cccnc2)c(OC)c1`, the pIC50 with Leishmania donovani [2] is 5.02. Also, the cytotoxic concentration (CC50) at 72 h in data set [3] is 15 µM; in data set [5], 16 µM. Moreover, the figures for the selectivity ratio in [4] and in [6] were 1.6 and 1.7, respectively.

Regarding `CC(C)=CCOc1ccc(C(=O)/C=C/c2ccccc2)c(O)c1`, the “growth inhibition (GI)” value in the data set on Leishmania donovani [1] was “inactive”.

Regarding `COc1ccc(/C=C/C(=O)c2ccc(OCC=C(C)C)cc2OC)cc1`, in the data set on Leishmania donovani [1], the “growth inhibition (GI)” value was “inactive”.

Turning to `C[C@@H]1[C@H](O)[C@@H](C)/C=C/C=C/C=C/C=C/C=C/C=C/C=C/[C@H](O[C@@H]2O[C@H](C)[C@@H](O)[C@H](N)[C@@H]2O)C[C@@H]2O[C@](O)(C[C@@H](O)C[C@@H](O)[C@H](O)CC[C@@H](O)C[C@@H](O)CC(=O)O[C@H]1C)C[C@H](O)[C@H]2C(=O)O` [AMPHOTERICIN B], the pIC50 in the data set with Leishmania donovani [2] is 6.52. Also, the CC50 at 72 h in [3] and in [5] was 200 µM throughout. Moreover, the selectivity ratio in data set [4] and in data set [6] was 666 each time.

Regarding `COc1cc(OCC=C(C)C)ccc1C(=O)/C=C/c1ccc(F)cc1`, the “growth inhibition (GI)” value with Leishmania donovani [1] was “inactive”.

Take `COc1ccc(/C=C/C(=O)c2ccc(OCC=C(C)C)cc2OC)cc1OC`: in the data set on Leishmania donovani [1], the “growth inhibition (GI)” value is “inactive”.

As to `C#CCOc1ccc(C(=O)/C=C/c2ccc(OC)c(OC)c2)c(OCC#C)c1`, the “growth inhibition (GI)” value in the data set on Leishmania donovani [1] was “inactive”.

With `C#CCOc1ccc(C(=O)/C=C/c2ccc(OC)cc2)c(OCC#C)c1`, in the data set on Leishmania donovani [1], the “growth inhibition (GI)” value is “inactive”.

For the molecule `COc1cc(OCC=C(C)C)ccc1C(=O)/C=C/c1cccnc1`, the pIC50 in the data set with Leishmania donovani [2] was 4.98. The CC50 at 72 h in data set [3] was determined as 22 µM; in data set [5], 40 µM. The selectivity ratio in [4] was found to be 2; in data set [6], 3.8.

On to `CC(C)=CCOc1ccc(C(=O)/C=C/c2ccncc2)c(O)c1`, for which the pIC50 with Leishmania donovani [2] was 5.30. The CC50 at 72 h in [3] came out at 40 µM; in data set [5], 16 µM. Further, the selectivity ratio came out at 8 in data set [4] and 3.2 in data set [6].

`COc1cc(OCC=C(C)C)ccc1C(=O)/C=C/c1ccc(Br)cc1`: in the data set with Leishmania donovani [2], the pIC50 was 4.80. Also, the CC50 at 72 h in data set [3] amounted to 600 µM; in [5], 100 µM. Moreover, the selectivity ratio turned out to be 37.5 in data set [4] and 6.3 in [6].

In the case of `C#CCOc1ccc(C(=O)/C=C/c2ccncc2)c(OCC#C)c1`, in the data set on Leishmania donovani [2], the pIC50 was 5.15. Also, the CC50 at 72 h in [3] stood at 10 µM; in data set [5], 11 µM. Further, the figures for the selectivity ratio in data set [4] and in data set [6] were 1.4 and 1.6, respectively.

Consider `C#CCOc1ccc(C(=O)/C=C/c2ccc([N+](=O)[O-])cc2)c(OC)c1`, for which the “growth inhibition (GI)” value in the data set with Leishmania donovani [1] is “inactive”.

For the molecule `COc1cc(OCC=C(C)C)ccc1C(=O)/C=C/c1ccc(NC(C)=O)cc1`, the “growth inhibition (GI)” value with Leishmania donovani [1] was “inactive”.

Take `C#CCOc1ccc(C(=O)/C=C/c2cccnc2)c(OCC#C)c1`: in the data set with Leishmania donovani [2], the pIC50 is 5.40. In addition, the CC50 at 72 h was 6 µM in data set [3] and 15 µM in data set [5]. Moreover, the selectivity ratio in data set [4] was found to be 1.5; in data set [6], 3.8.

On to `COc1cc(OCC=C(C)C)ccc1C(=O)/C=C/c1ccccc1`, for which, in the data set on Leishmania donovani [2], the pIC50 was 4.82. Moreover, the CC50 at 72 h in data set [3] and in [5] was 50 µM each time. The selectivity ratio in [4] and in data set [6] was 3.3 each time.

Take `C#CCOc1ccc(C(=O)/C=C/c2ccc(Br)cc2)c(OC)c1`: in the data set on Leishmania donovani [2], the pIC50 is 4.67. Besides, the CC50 at 72 h in [3] and in data set [5] was 100 µM in each case. Further, the selectivity ratio in data set [4] and in data set [6] was 4.6 each time.

For the molecule `C#CCOc1ccc(C(=O)/C=C/c2ccc(OC)c(OC)c2)c(OC)c1`, the “growth inhibition (GI)” value in the data set on Leishmania donovani [1] is “inactive”.

In the case of `CC(=O)Oc1cc(OCC=C(C)C)ccc1C(=O)/C=C/c1ccccc1`, in the data set on Leishmania donovani [1], the “growth inhibition (GI)” value is “inactive”.

For the molecule `C#CCOc1ccc(C(=O)/C=C/c2cc(OC)c(OC)c(OC)c2)c(OC)c1`, in the data set with Leishmania donovani [1], the “growth inhibition (GI)” value was “inactive”.

Consider `COc1cc(OCC=C(C)C)ccc1C(=O)/C=C/c1ccncc1`, for which the pIC50 in the data set with Leishmania donovani [2] was 4.98. Besides, the CC50 at 72 h in [3] and in [5] was 16 µM each time. In addition, the selectivity ratio in data set [4] and in [6] was 1.5 in each case.

For the molecule `C#CCOc1ccc(C(=O)/C=C/c2cccnc2)c(O)c1`, in the data set on Leishmania donovani [2], the pIC50 is 4.76. For the same molecule, the CC50 at 72 h in [3] amounted to 40 µM; in data set [5] it was 25 µM. The selectivity ratio in [4] was determined as 2.3; in data set [6], 1.4.

Regarding `C#CCOc1ccc(C(=O)/C=C/c2ccncc2)c(OC)c1`, the pIC50 in the data set with Leishmania donovani [2] was 5.40. Further, the CC50 at 72 h was 20 µM in data set [3] and 16 µM in data set [5]. The selectivity ratio was found to be 5 in data set [4] and 4 in data set [6].

One may read the pKd as the negative decadic logarithm of the Kd, by convention in mol/L. As to `C#CCOc1ccc(C(=O)/C=C/c2ccc(F)cc2)c(OCC#C)c1`, the pIC50 is 4.90 in the data set on Leishmania donovani [2]; 4.89 with Leishmania tropica; 5.00 in the data set on Leishmania major; 5.80 in the data set on Leishmania infantum; 5.35 in the data set with Leishmania donovani [7]. The CC50 at 72 h in data set [3] and in data set [5] was 600 µM each time. For the same molecule, the selectivity ratio in data set [4] is 48; in [6], 48; in [9] it was 3; in data set [10] it was 3. Moreover, in data set [8], the pKd is 5.62.

As to `C#CCOc1ccc(C(=O)/C=C/c2ccc(Br)cc2)c(OCC#C)c1`, the pIC50 in the data set on Leishmania donovani [2] is 4.82. For the same molecule, the figures for the CC50 at 72 h in [3] and in data set [5] were 420 µM and 25 µM, respectively. Further, the selectivity ratio is 28 in data set [4] and 1.6 in data set [6].

For the origin of these results see ChEMBL document CHEMBL4152258, “Identification of chalcone-based antileishmanial agents targeting trypanothione reductase” (Eur J Med Chem, 2018).
